Calls of active or inactive are those of the source. The rule behind the calls is not given here.
Key:
[1] = system: Cavia porcellus; assay: (§1) Tested in vivo for antigen-induced systemic anaphylaxis after oral administration; format: functional
[2] = species on record: Cavia porcellus; assay: Inhibition of leukotriene-induced contractions of peripheral guinea pig lung strip; format: functional, organism-based
Method in brief: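 Peripheral guinea pig lung parenchymal strips were challenged with single spasmogen concentrations (LTC4, LTD4 or LTE4), washed, equilibrated, then rechallenged with or without compound. Compound was preincubated at least 5 min before spasmogen. Each tissue served as its own control and was standardized with 1 μM histamine.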

[3] = system: Cavia porcellus; assay: (§2) Tested in vivo for LTD4-induced […] after oral administration by Dermal wheal assay method; format: functional
Method in brief: (§3)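 Guinea pigs dosed orally, usually at a single dose, with full dose-response curves for selected compounds. Read-out was antagonism of wheal and flare from intradermal injection of 100 ng LTD4. Five or more animals per dose.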

[4] = target: Cavia porcellus CysLT1 receptor; assay: In vitro binding affinity against cysteinyl leukotriene D4 receptor from guinea pig lung membrane
[5] = system: Cavia porcellus; assay: as §2; format: functional; design: concentration or dose not given beside the values; method in brief: as §3
[6] = system: Cavia porcellus; assay: as §1; format: functional; design: concentration or dose not given beside the values
[7] = system: Cavia porcellus; assay: Tested in vivo for LTD4-induced […] after oral administration by Dermal wheal assay method; inactive; format: functional, organism-based; method in brief: as §3
[8] = system: Cavia porcellus; assay: Tested in vivo for antigen-induced systemic anaphylaxis after oral administration; inactive; format: functional, organism-based

Row | SMILES | IC50 [2] [nM] | Ki [4] [nM] | ED50 [1] [mg/kg] | ED50 [3] [mg/kg] | Inhibition [5] [%] | Inhibition [6] [%] | ED50 [7] | ED50 [8]
1 | CC(CCCC(=O)O)c1cccc(OCc2ccc3ccccc3n2)c1 (stereo unspecified) | 500 | 90 | – | – | – | – | – | –
2 | CC(CCCc1nnn[nH]1)c1cccc(OCc2ccc3ccccc3n2)c1 (stereo unspecified) | 250 | 31 | – | – | 62 | – | – | –
3 | c1cc(OCCCc2nnn[nH]2)cc(OCc2ccc3ccccc3n2)c1 | 79 | 42 | – | – | – | – | – | –
4 | CC(CCC(=O)O)Cc1ccc(OCc2ccc3ccccc3n2)cc1 (stereo unspecified) | 100 | 43 | – | – | – | – | – | –
5 | CC(CCc1cccc(OCc2ccc3ccccc3n2)c1)CC(=O)O (stereo unspecified) | 800 | 70 | – | – | – | – | – | –
6 | O=C(O)CCCOc1ccc(OCc2ccc3ccccc3n2)cc1 | 800 | 1200 | – | – | – | – | – | –
7 | CCCC(CCC(=O)O)Cc1ccc(OCc2ccc3ccccc3n2)cc1 (stereo unspecified) | 30 | 21 | 9.7 | 6.5 | – | – | – | –
8 | c1ccc2nc(COc3ccc(OCCCc4nnn[nH]4)cc3)ccc2c1 | 250 | 69 | – | – | – | – | – | –
9 | O=C(O)CCCCc1cccc(OCc2ccc3ccccc3n2)c1 | 370 | 100 | – | – | – | – | – | –
10 | c1ccc(C(CCc2nnn[nH]2)Cc2ccc(OCc3ccc4ccccc4n3)cc2)cc1 (stereo unspecified) | 14 | 8 | – | – | – | – | – | –
11 | c1ccc2nc(COc3ccc(CCC4(Cc5nnn[nH]5)CCCC4)cc3)ccc2c1 | 37 | 25 | 2.8 | 4.2 | – | – | – | –
12 | CCCC(CCc1nnn[nH]1)Cc1ccc(OCc2ccc3ccccc3n2)cc1 (stereo unspecified) | 32 | – | 7 | 7.2 | – | – | – | –
13 | CC(CCc1cccc(OCc2ccc3ccccc3n2)c1)Cc1nnn[nH]1 (stereo unspecified) | 45 | 17 | – | 2.8 | – | 27 | – | –
14 | CC(CCC(=O)O)Cc1cccc(OCc2ccc3ccccc3n2)c1 (stereo unspecified) | 500 | 140 | – | – | – | – | – | –
15 | CCCC(CCc1nnn[nH]1)Cc1cccc(OCc2ccc3ccccc3n2)c1 (stereo unspecified) | 16 | 11 | – | – | 38 | – | – | –
16 | CC(CCCc1nnn[nH]1)c1ccc(OCc2ccc3ccccc3n2)cc1 (stereo unspecified) | 170 | 43 | – | – | – | – | – | –
17 | CCCc1c(OCC(O)COc2ccc3c(=O)cc(C(=O)O)oc3c2CCC)ccc(C(C)=O)c1O (stereo unspecified) [FPL-55712] | 800 | – | – | – | – | – | inactive | inactive
18 | CCCC(CCC(=O)O)Cc1cccc(OCc2ccc3ccccc3n2)c1 (stereo unspecified) | 70 | 50 | – | – | – | – | – | –
19 | c1ccc2nc(COc3ccc(CCCCc4nnn[nH]4)cc3)ccc2c1 | 45 | – | – | – | 38 | 100 | – | –
20 | O=C(O)CCC(Cc1cccc(OCc2ccc3ccccc3n2)c1)c1ccccc1 (stereo unspecified) | 56 | 52 | – | – | 78 | 100 | – | –
21 | CC(CCc1nnn[nH]1)Cc1cccc(OCc2ccc3ccccc3n2)c1 (stereo unspecified) | 150 | 34 | – | – | 40 | – | – | –
22 | COc1cc(C(=O)NS(=O)(=O)c2ccccc2)ccc1Cn1ncc2ccc(NC(=O)OC3CCCC3)cc21 [ICI-198615] | 0.4 | 0.2 | – | > 30 | – | 0 | – | –

More lines, main results first:

Row | IC50 [2] [nM] | Ki [4] [nM] | SMILES | ED50 [1] [mg/kg] | ED50 [3] [mg/kg] | Inhibition [5] [%] | Inhibition [6] [%] | ED50 [7] | ED50 [8]
23 | 27 | 12 | CC(CCc1nnn[nH]1)Cc1ccc(OCc2ccc3ccccc3n2)cc1 (stereo unspecified) | 1.2 | 2.5 | – | – | – | –
24 | 500 | 24 | CC(Cc1cccc(OCc2ccc3ccccc3n2)c1)CC(C)C(=O)O (stereo unspecified) | – | – | – | – | – | –
25 | 24 | 14 | c1ccc(C(CCc2nnn[nH]2)Cc2cccc(OCc3ccc4ccccc4n3)c2)cc1 (stereo unspecified) | – | – | 61 | – | – | –
26 | 1500 | – | CCCc1c(OCCCCc2nnn[nH]2)ccc(C(C)=O)c1O [TOMELUKAST] | > 30 | > 30 | – | – | – | –
27 | 60 | 51 | O=C(O)CC1(CCc2ccc(OCc3ccc4ccccc4n3)cc2)CCCC1 | – | – | 73 | 17 | – | –
28 | 75 | 85 | CC(CCCc1cccc(OCc2ccc3ccccc3n2)c1)C(=O)O (stereo unspecified) | – | – | – | – | – | –
29 | 105 | 20 | c1cc(CCCCc2nnn[nH]2)cc(OCc2ccc3ccccc3n2)c1 | – | – | 16 | 83 | – | –
30 | 65 | 31 | O=C(O)CCC(Cc1ccc(OCc2ccc3ccccc3n2)cc1)c1ccccc1 (stereo unspecified) | – | – | 33 | 50 | – | –
31 | 20 | 15 | c1ccc2nc(COc3ccc(CC4CCCC4Cc4nnn[nH]4)cc3)ccc2c1 (stereo unspecified) | 12 | 10 | – | – | – | –
32 | 90 | 100 | O=C(O)CC1CCCC1Cc1ccc(OCc2ccc3ccccc3n2)cc1 (stereo unspecified) | – | – | – | – | – | –
33 | 20 | 25 | CC(CCc1ccc(OCc2ccc3ccccc3n2)cc1)Cc1nnn[nH]1 (stereo unspecified) | – | – | – | – | – | –
34 | 450 | 110 | O=C(O)CCCCc1ccc(OCc2ccc3ccccc3n2)cc1 | – | – | – | – | – | –

— ChEMBL document CHEMBL1125146, “The development of a novel series of (quinolin-2-ylmethoxy)phenyl-containing compounds as high-affinity leukotriene receptor antagonists. 3. Structural variation of the acidic side chain to give antagonists of enhanced potency” (J Med Chem, 1990)
